{"source": "ChEMBL document CHEMBL1821687", "about": "“Discovery, synthesis, and biological evaluation of novel SMN protein modulators” (J Med Chem, 2011)", "type_in_all_cases": "cell-based", "key": {"[1]": {"target": "Survival motor neuron protein (Homo sapiens) (UniProt Q16637)", "sequence (Q16637 whole entry)": "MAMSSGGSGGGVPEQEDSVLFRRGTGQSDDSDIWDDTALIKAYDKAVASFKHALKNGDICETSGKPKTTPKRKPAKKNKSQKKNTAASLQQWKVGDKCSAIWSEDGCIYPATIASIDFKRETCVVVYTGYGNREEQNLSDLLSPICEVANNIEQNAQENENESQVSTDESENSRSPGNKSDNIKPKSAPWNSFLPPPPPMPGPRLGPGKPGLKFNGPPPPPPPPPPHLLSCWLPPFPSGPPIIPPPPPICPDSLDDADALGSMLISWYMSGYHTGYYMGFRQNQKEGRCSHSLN", "test": "Activation of SMN expressed in HEK293 cells assessed as rate of induction by SMN2-promotor driven luciferase reporter gene assay relative to basal level", "set-up": "concentration or dose not given beside the values", "summary_of_the_method": "(§1)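 HEK-293 cells stably carrying the SMN2 reporter construct, kept in DMEM with 10% FCS, glutamax, pyruvate, pen/strep and 200 µg/mL hygromycin, and assayed without hygromycin. 2,000 cells/well were plated and adhered overnight at 37 °C, 5% CO2. Compounds were added as a 7-point titration, 50 µM to 25 nM final, in 0.46% DMSO, for 30–36 h. OneGlo luminescence was normalized to 4.5 mM sodium butyrate (100%) and DMSO (0%).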"}, "[2]": {"target": "Survival motor neuron protein (Homo sapiens) (UniProt Q16637)", "test": "Activation of SMN expressed in HEK293 cells assessed as concentration required to reach 50% of maximum luciferase signal by SMN2-promotor driven luciferase reporter gene assay", "summary_of_the_method": "as §1"}, "[3]": {"target": "Survival motor neuron protein (Homo sapiens) (UniProt Q16637)", "test": "Activation of SMN in human fibroblast cells obtained from type 1 SMA patients assessed as increase in SMN protein level by quantitative Western blot method", "summary_of_the_method": "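Type I SMA patient fibroblasts (3813 line) were seeded at 8,000 cells/cm2 24 h before dosing, with medium and compound renewed every 24 h for 72 h. Lysates (10 µg protein/lane) were immunoblotted for SMN (4f11 antibody) and α-tubulin. Band intensity was normalized to tubulin and expressed as fold over the DMSO control.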"}, "[4]": {"target": "Survival motor neuron protein (Homo sapiens) (UniProt Q16637)", "test": "Activation of SMN expressed in HEK293 cells by SMN2-promotor driven luciferase reporter gene assay", "summary_of_the_method": "as §1"}}, "note": "Active and inactive are the calls of the source. The rule behind the calls is not given here.", "data": [{"smiles": "CN(C)C(=O)c1ccc(-c2csc(N3CCC(C(N)=O)CC3)n2)cc1", "values": [{"measurement": "Activity", "setting": "[1]", "result": 51, "unit": "%"}, {"measurement": "Activity", "setting": "[2]", "result": 12.2, "unit": "µM"}]}, {"smiles": "COc1nc(-c2ccccc2)nnc1-c1ccccc1", "values": [{"measurement": "Activity", "setting": "[3]", "result": "Dose-dependent effect"}, {"measurement": "Activity", "setting": "[4]", "result": "Active"}]}, {"smiles": "CN(C)c1ccc(-c2csc(N3CCC(C(N)=O)CC3)n2)cc1", "values": [{"measurement": "Activity", "setting": "[1]", "result": 64, "unit": "%"}, {"measurement": "Activity", "setting": "[2]", "result": 30.7, "unit": "µM"}]}, {"smiles": "NC(=O)C1CCN(c2nc(-c3ccccc3F)cs2)CC1", "values": [{"measurement": "Activity", "setting": "[1]", "result": 274, "unit": "%"}, {"measurement": "Activity", "setting": "[2]", "result": 2.44, "unit": "µM"}]}, {"smiles": "Brc1ccc(-c2csc(N3CCCCC3)n2)cc1", "values": [{"measurement": "Activity", "setting": "[1]", "result": 272, "unit": "%"}, {"measurement": "Activity", "setting": "[2]", "result": 19.4, "unit": "µM"}]}, {"smiles": "NC(=O)C1CCN(c2ncc(-c3cccc(N4CCOCC4)c3)s2)CC1", "values": [{"measurement": "Activity", "setting": "[1]", "result": 275, "unit": "%"}, {"measurement": "Activity", "setting": "[2]", "result": 2.44, "unit": "µM"}]}, {"smiles": "CCOC(=O)C1CCN(c2ncc(-c3ccc4c(c3)OCCCO4)s2)CC1", "values": [{"measurement": "Activity", "setting": "[1]", "result": 320, "unit": "%"}, {"measurement": "Activity", "setting": "[2]", "result": 0.031, "unit": "µM"}]}, {"smiles": "NC(=O)C1CCN(c2ncc(-c3ccc4c(c3)OCCO4)s2)CC1", "values": [{"measurement": "Activity", "setting": "[1]", "result": 424, "unit": "%"}, {"measurement": "Activity", "setting": "[2]", "result": 0.097, "unit": "µM"}]}, {"smiles": "O=C(C1CCN(c2nc(-c3ccc(Br)cc3)cs2)CC1)N1CCOCC1", "values": [{"measurement": "Activity", "setting": "[1]", "result": 77, "unit": "%"}, {"measurement": "Activity", "setting": "[2]", "result": 30.8, "unit": "µM"}]}, {"smiles": "CN(C)C(=O)C1CCN(c2nc(-c3ccc(Br)cc3)cs2)CC1", "values": [{"measurement": "Activity", "setting": "[1]", "result": 43, "unit": "%"}, {"measurement": "Activity", "setting": "[2]", "result": 30.8, "unit": "µM"}]}]}
